Most compounds without a hit are left out; they make up all but 2.9% or so of the library.
RBBP9 inhibitor = blocks human serine hydrolase RBBP9 | inhibition, % at 7.94 µM | recombinant RBBP9, FP-Rh probe fluorescence polarization | 0.2% of 220,000 active;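 active = inhibition above the campaign mean of all tested compounds plus 3 SD, cut at about 14% in these data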;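 also: plate controls were DMSO wells with RBBP9 for no effect and wells lacking RBBP9 protein for full effect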
Target sequence (O75884 whole entry, looked up): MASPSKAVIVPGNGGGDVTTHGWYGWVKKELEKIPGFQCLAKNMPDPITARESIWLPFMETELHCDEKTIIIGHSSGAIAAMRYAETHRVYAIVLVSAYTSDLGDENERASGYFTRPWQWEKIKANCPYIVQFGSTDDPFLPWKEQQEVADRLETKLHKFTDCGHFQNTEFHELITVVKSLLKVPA
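Assay system: recombinant human RBBP9; Reagent: Serine-hydrolase probe FP-Rh, 375 nM pre-mixing; Doses: 7.94 µM single dose, 0.794% DMSO; Incubation: 30 min then 45 min, 25 °C; Detection: fluorescence polarization (mP), excitation 525 nm, emission 598 nm; Evaluation: percent inhibition from mP, scaled between DMSO and no-protein wells.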
PfM18AAP inh = PfM18AAP enzyme inhibition; recombinant PfM18AAP, H-Glu-NHMec fluorogenic cleavage; inhibition, % at 7.35 µM; 1.2% of 290,000 active; AID 1822;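 active = inhibition above the campaign mean inhibition over all tested compounds plus 3 SD, cut at about 28% in these data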;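 also: 0% = plate median of test compound wells and 100% = 2 mM ZnCl2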
Hck Nef HTS = human Hck-Nef kinase inhibition; P08631; Recombinant Hck-YEEI plus Nef, Z-Lyte FRET kinase assay; inhibition, % at 20 µM; 0.68% of 220,000 active;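 active = Hck-Nef kinase inhibition above about 50%, limit read from the data; inactive = inhibition below that limit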;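 also: 0% = DMSO with Hck plus Nef and 100% = Hck alone without Nef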
Target sequence (P08631 whole entry, looked up): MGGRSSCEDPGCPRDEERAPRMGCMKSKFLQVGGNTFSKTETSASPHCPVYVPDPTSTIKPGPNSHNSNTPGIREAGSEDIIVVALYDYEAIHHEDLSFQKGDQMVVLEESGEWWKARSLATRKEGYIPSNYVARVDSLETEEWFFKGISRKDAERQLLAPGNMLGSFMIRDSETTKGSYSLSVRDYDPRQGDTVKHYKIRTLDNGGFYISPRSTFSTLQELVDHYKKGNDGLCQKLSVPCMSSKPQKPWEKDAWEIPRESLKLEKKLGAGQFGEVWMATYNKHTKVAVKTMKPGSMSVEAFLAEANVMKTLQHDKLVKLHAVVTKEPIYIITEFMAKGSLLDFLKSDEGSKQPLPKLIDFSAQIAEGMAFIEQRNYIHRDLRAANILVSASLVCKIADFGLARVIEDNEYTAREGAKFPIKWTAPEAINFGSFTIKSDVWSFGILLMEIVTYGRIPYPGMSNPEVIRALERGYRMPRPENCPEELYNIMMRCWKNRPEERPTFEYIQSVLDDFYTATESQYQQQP
RanGTP-Imp inh = disruptors of Ran-importin-beta complex formation – biochemical, FRET, CFP-Ran, YFP-importin-beta, homogeneous, primary screen; cell-free CFP-Ran/YFP-importin-beta FRET ratio; inhibition, % (no concentration beside the values); 1.1% of 300,000 active; AID 2216;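 active = more than half of the replicate wells show a fall in the fluorescence ratio signal beyond about 16%, limit read from the data, passing the limit was not always enough; inconclusive = exactly half of the replicate wells pass the set limit; inactive = fewer than half of replicates pass the limit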;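 also: 0% = DMSO wells and 100% = Ran loaded with GDP instead of GTP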
Runt-CBFb FRET = blocks binding of human RUNX1 Runt domain to CBFb | Q01196+Q13951 | Cerulean-Runt/Venus-CBFb FRET ratio 530/480, 1 h | inhibition, % at 20 µM | 0.46% of 220,000 active | AID 1496;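 active = inhibition over about 50% at 20 µM in the single-dose screen, limit read from the data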;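 also: 0% = DMSO wells and 100% = excess unlabeled CBFb competitor control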
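Measured by: fluorescence energy transfer, 422 nm excitation, 530/480 nm emission; test system: Cerulean-tagged RUNX1 Runt domain (FRET donor) fusion protein; buffer or medium: Tris pH 7.5 buffer with BSA; compound: one dose, 20 µM compound, 1% DMSO; times: two 1 h room-temperature incubations shielded from light; benchmarks: unlabeled CBFb 5 µM, positive control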
Runt-SMMHC FRET = blocks binding of human RUNX1 Runt domain to CBFb-SMMHC. Q01196+Q13951. Cerulean-Runt/Venus-CBFb-SMMHC FRET ratio 530/480, 1 h. inhibition, % at 20 µM. 0.74% of 220,000 active;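 active = mean inhibition across duplicate retests at 20 µM reaching about 50%, limit read from the data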;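 also: 0% = DMSO wells and 100% = wells with excess untagged CBFb-SMMHC; inhibitors lower the FRET ratio by blocking Runt binding to CBFb-SMMHC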
YIC counter = counter-screen: alters YIC FRET probe signal; shares compounds with RanGTP-Imp inh; Purified YIC probe, intramolecular FRET ratio YFP/CFP; IC50, µM; 40% of 1,000 active; AID 435026;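 active = fitted half-maximal inhibitory concentration no more than tenfold above the top dose tested; inconclusive = flat fit with 30 to 70% activity, or poor fit; inactive = half-maximal concentration beyond tenfold above the top dose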
An asterisk follows results filed as active.

For CCN1CCN(Cc2c(O)ccc3c(C)cc(=O)oc23)CC1 the results were PfM18AAP inh 5.9 and RanGTP-Imp inh 4.8.
For CCOc1ccc2c(c1)C(NC(C)=O)C(=O)N2CCN1CCOCC1 (stereo unspecified) the results were PfM18AAP inh 20.1 and RanGTP-Imp inh -0.9.
`CCOC(=O)C/C(=N\Nc1ncnc2ccccc12)c1ccccc1` gave PfM18AAP inh 9.1, RanGTP-Imp inh 23.1* and YIC counter >50.
`NC(=O)c1ccccc1NC(=O)C(c1ccccc1)c1ccccc1` gave RanGTP-Imp inh -0.9.
`Cc1cc(C)c2nc(-c3ccccn3)cc(C(=O)Nc3ccc(S(=O)(=O)Nc4cc(C)on4)cc3)c2c1` gave RBBP9 inhibitor -4.6, PfM18AAP inh -4.3, Hck Nef HTS 2.4, RanGTP-Imp inh -0.7, Runt-CBFb FRET -5.1 and Runt-SMMHC FRET -25.2.
For Fc1ccccc1N1CCN(c2nc3ccccc3n3nnnc23)CC1 the results were RBBP9 inhibitor 6.6, PfM18AAP inh -6.8, Hck Nef HTS -0.8, RanGTP-Imp inh 17.2*, Runt-CBFb FRET 13.4, Runt-SMMHC FRET 22.3 and YIC counter 27.1*.
COC(=O)C(C(=O)OC)c1ncc(C(F)(F)F)cc1Cl was read as RBBP9 inhibitor -4.8, PfM18AAP inh 4.2, Hck Nef HTS 12.7, RanGTP-Imp inh -1.6, Runt-CBFb FRET 1.1 and Runt-SMMHC FRET 1.4.
`O=C(CSc1nc2nn(-c3ccccc3)c(=O)c-2c2n1CCCCC2)NCCc1ccccc1` gave RBBP9 inhibitor -12.0, PfM18AAP inh -0.6, Hck Nef HTS 20.8, RanGTP-Imp inh -3.3, Runt-CBFb FRET -2.9 and Runt-SMMHC FRET 2.1.
Screening Cc1onc(-c2ccccc2Cl)c1C(=O)N1CCN(C)CC1 returned PfM18AAP inh -14.3 and RanGTP-Imp inh 1.4.
For COc1ccc(C#Cc2ccc3c(=O)c4ccccc4n(C)c3c2)cc1 the results were PfM18AAP inh -1.7 and RanGTP-Imp inh 87.9*.
`COc1ccc(Br)cc1CNC(=O)CN1C(=O)C(c2ccccc2)Oc2cccnc21` (stereo unspecified) gave PfM18AAP inh -5.2 and RanGTP-Imp inh 3.1.
`COC(=O)c1c(C(=O)OC)c2ccccn2c1C(=O)c1ccccc1` gave PfM18AAP inh -8.5 and RanGTP-Imp inh 1.1.
Screening N#CC1=C(N)Oc2cc3c(cc2C1c1ccc(Cl)cc1)OCO3 (stereo unspecified) returned RBBP9 inhibitor -0.5, PfM18AAP inh 18.7, Hck Nef HTS 5.3, RanGTP-Imp inh 28.7*, Runt-CBFb FRET -0.5, Runt-SMMHC FRET 2.8 and YIC counter >50.
Screening O=C(N/N=C(\Cc1ncc[nH]1)c1ccccc1)c1cccnc1 returned RBBP9 inhibitor 10.9, PfM18AAP inh 9.9, Hck Nef HTS 0.2, Runt-CBFb FRET 1.9 and Runt-SMMHC FRET 4.7.
CCCCCC(=O)Nc1ccc(C(=O)COC(=O)CN2C(=O)NC3(CCCC3)C2=O)cc1 was read as RanGTP-Imp inh 0.1.
For COc1ccc(C(=O)Nc2sc3c(c2C#N)CCN(C(C)=O)C3)cc1 the results were RBBP9 inhibitor 3.1, PfM18AAP inh -4.8, Hck Nef HTS 26.2, RanGTP-Imp inh 42.0*, Runt-CBFb FRET 41.1, Runt-SMMHC FRET 61.9* and YIC counter >50.
`Cc1ccc(/C=C/C(=O)Nc2cccc3ncccc23)o1` gave RBBP9 inhibitor -8.5, PfM18AAP inh -37.8, Hck Nef HTS -0.5, RanGTP-Imp inh 17.4*, Runt-CBFb FRET 8.8, Runt-SMMHC FRET 66.5 and YIC counter >50.
`Oc1ccc(-c2[nH]ncc2-c2cccc3cccnc23)c(O)c1` gave RBBP9 inhibitor 2.0, PfM18AAP inh 14.3, Hck Nef HTS -0.4, RanGTP-Imp inh 17.4*, Runt-CBFb FRET 0.2, Runt-SMMHC FRET 1.7 and YIC counter >50.
Screening Cc1ccc2c(c1)N(C(=O)CCC(=O)NCCCN1CCC(Cc3ccccc3)CC1)CCO2 returned PfM18AAP inh 2.1 and RanGTP-Imp inh -0.1.
COc1ccc2cc(CCN3C(=O)c4ccccc4C3=O)c(=O)[nH]c2c1 was read as RBBP9 inhibitor -5.6, PfM18AAP inh 0.0, Hck Nef HTS -3.7, RanGTP-Imp inh 20.4*, Runt-CBFb FRET -0.6, Runt-SMMHC FRET -0.9 and YIC counter >50.
COc1cc(/C=N/N=C2/NC(=O)C(CC(=O)O)S2)ccc1OCc1ccc(Cl)cc1 (stereo unspecified) was read as RBBP9 inhibitor -1.9, PfM18AAP inh -0.7, Hck Nef HTS -0.2, RanGTP-Imp inh 7.2, Runt-CBFb FRET -1.5 and Runt-SMMHC FRET -0.3.
`N#CC1=C(N)OC2=C(CCc3ccccc32)C1c1ccccc1` (stereo unspecified) gave RBBP9 inhibitor -9.6, PfM18AAP inh -11.1, Hck Nef HTS 2.7, RanGTP-Imp inh 17.8*, Runt-CBFb FRET 35.3, Runt-SMMHC FRET 38.5 and YIC counter >50.
COc1ccc(OC)c(S(=O)(=O)n2ccnc2C)c1 was read as RBBP9 inhibitor -13.0, PfM18AAP inh 4.8, Hck Nef HTS 0.2, RanGTP-Imp inh 27.0*, Runt-CBFb FRET 0.5, Runt-SMMHC FRET 3.4 and YIC counter >50.
For Cc1cccn2c(=O)c3cc(C(=O)NCC4CCCO4)c(=N)n(CC4CCCO4)c3nc12 (stereo unspecified) the results were PfM18AAP inh 6.5 and RanGTP-Imp inh 187.7*.
`COc1ccc(Cc2nnc(NC(=O)c3ccccc3C)s2)cc1` gave PfM18AAP inh 0.9 and RanGTP-Imp inh 0.2.
Screening CC(C)CCN(CCC(C)C)CC(O)Cn1c2ccccc2c(=O)c2ccccc21 (stereo unspecified) returned RBBP9 inhibitor -3.4, PfM18AAP inh -0.6, Hck Nef HTS 117.2*, RanGTP-Imp inh 57.2*, Runt-CBFb FRET 107.1*, Runt-SMMHC FRET 82.5* and YIC counter 3.73*.
CC1CN(Cc2cc(=O)oc3cc(O)ccc23)CC(C)O1 (stereo unspecified) was read as PfM18AAP inh 5.6, RanGTP-Imp inh 19.3* and YIC counter 16.5*.
O=c1cc(N2CCC(Cc3ccccc3)CC2)[nH]c(=O)n1C1CCCCC1 was read as RBBP9 inhibitor 2.3, PfM18AAP inh -6.0, Hck Nef HTS -0.5, RanGTP-Imp inh 21.5*, Runt-CBFb FRET -5.3, Runt-SMMHC FRET 1.1 and YIC counter >50.

Screening data deposited in PubChem BioAssay by several laboratories.
